INS promoter act: TRM-6 insulin promoter activation. hit rate 0.81% among 130,000. activation, % at 2 µM. AID 1296. TRM-6 cells (human fetal islet line), insulin promoter eGFP reporter, imaging; plate-scaled: unstimulated 0, stimulated control 100;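 active = activation at 2 µM above a set limit, confirmed on inspection of the cell images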;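 also: share of cells whose green reporter signal exceeds an intensity cutoff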
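test system = TRM-6 insulin promoter–eGFP reporter cells | benchmarks = stimulated versus unstimulated wells as plate controls | read-out basis = percent cells above green-intensity threshold, converted to percent activation versus plate controls | detection = fixed-cell fluorescence microscopy, eGFP plus Hoechst | incubation = tamoxifen pre-incubation 15 h overnight, then compound exposure 48 h at 37 °C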
The depositor's hits bear a star; [ ] = dose if it differs, or a comment. The entries come from a sample that favours hits as a whole.

SMILES | INS promoter act
N/C(=N\OS(=O)(=O)c1ccc(Br)cc1)c1ccncc1 | 3
CC1SC(c2ccc(Cl)cc2)NC1=O (configuration not stated) | 444*
CCOC(=O)C1CCCN(C(=S)Nc2ccc(OC)cc2)C1 (configuration not stated) | 0
CCC(C)c1ccc(O)c(NC(=O)c2cncc(Br)c2)c1 (configuration not stated) | 328
CCCCN(CCCC)S(=O)(=O)c1ccc(NC(=O)CN2CCOCC2)cc1 | 6
O=[N+]([O-])c1cccc(/C=N/Nc2cc(Cl)nc(-c3ccccc3)n2)c1 | -7
O=c1cc(O)nc(SCc2ccccc2)[nH]1 | 525*
C=CCc1ccc(OCC(O)CN2CCCCC2C)c(OC)c1 (configuration not stated) | 6
O=C(CSc1ncn[nH]1)NC1CCCc2ccccc21 (configuration not stated) | 0
CCN1C(=O)/C(=C/C=C2/Sc3ccc4ccccc4c3N2CCO)SC1=S | 179
Cc1cccc(NCC(=O)N/N=C/c2cccc(Br)c2)c1 | -3
N#CC1(c2ccccc2)CCC(=NO)CC1 (configuration not stated) | 3
N#Cc1cccc(NC(=S)Nc2ccccc2)c1 | -6
COc1ccc(S(=O)(=O)N2Cc3ccccc3CC2C(=O)Nc2nccs2)cc1 (configuration not stated) | -3
CN(Cc1nc(-c2cnccn2)no1)Cc1n[nH]c2c1CCCC2 | -10
Cn1nnnc1SCC(=O)c1cccs1 | -9
COC(=O)CSc1nc2ccccn2c(=O)c1C=O | -3
COC(=O)c1ccc(-c2cc(C(=O)O)c3cc4c(cc3n2)OCCO4)cc1 | -73
Cc1ccc(S(=O)(=O)N2CCN(CC(=O)NC3CCCc4ccccc43)CC2)c(C)c1 (configuration not stated) | 0
CC(=O)NC(CCS(C)(=O)=O)C(=O)Nc1nc(C)cs1 (configuration not stated) | 750*
O=C1/C(=C/c2ccc(N3CCCC3)cc2)NC(=S)N1C1CC1 | 186*
CCOC(=O)CCC(=O)c1c(C)oc2ccc(OC)cc12 | 50
Cn1nc(C(F)(F)F)c(C(=O)Nc2ccc(F)cc2F)c1Sc1ccc(C(F)(F)F)cc1 | -3
Cc1cc(NC(=O)c2cnn3c(C(F)F)cc(-c4ccccc4)nc23)no1 | 9
Cc1cc(C)c(OCCCCNCc2ccccc2)c(Cl)c1 | -8
SMILES | INS promoter act
O=C1c2ccsc2SCCN1Cc1c(Cl)cccc1Cl | 107
O=C(Nc1ccccc1O)c1cccc(S(=O)(=O)N2CCOCC2)c1 | 462*
CCn1c(=O)n(CC(=O)Nc2cc(OC)ccc2OC)c(=O)c2ccccc21 | 600*
Nc1nc(N)nc(COc2ccccc2)n1 | -8
CCc1cccc(NC(=O)C2CCCC2)c1 | -5
Cc1cc(NC(=O)C2CCCCC2)ccc1NC(=O)c1ccccc1Cl | 0
CCN1CCc2c(OCC(=O)Nc3cccc(C)c3)cccc2C1=O | -8
Cc1cc(NCCN2CCCCC2)n2c(nc3ccccc32)c1C#N | 5
CCN1CCN(c2nc3ccccc3nc2C(C#N)C(=O)OC2CCCCC2)CC1 (configuration not stated) | -8
COc1ccc(CNC(=O)C(c2ccncc2)N(C(=O)Cc2cccs2)c2ccc(C)cc2)cc1 (configuration not stated) | 0
C=CCn1c(CNC(=O)c2ccccc2C)nnc1SCC(=O)NC1CCCC1 | 305
CN(C)c1nc(NS(=O)(=O)c2ccc(Cl)cc2)nc(N(C)C)n1 | -71
CC1CCN(S(=O)C23CC4CC(CC(C4)C2)C3)CC1 (configuration not stated) | 5
COc1ccc(-c2nnn(CC(=O)NCc3ccccc3)n2)cc1OC | 277
CNS(=O)(=O)c1cc(OC)c(OC)cc1CC(=O)OC | -8
CCCCNC(=S)N1CCn2cccc2C1c1ccccc1 (configuration not stated) | 0
C=CCn1c(CCNC(=O)c2cccs2)nnc1SCC(=O)c1ccc(Br)cc1 | -7
CCc1ccc(NC(=O)c2ccc3c(c2)C(=O)N(CCOC)C3Nc2ccc(CC)cc2)cc1 (configuration not stated) | 0
Cn1nnnc1SCSc1nnnn1C | 625*
COc1ccc(Nc2nc(-c3cccs3)cs2)cc1 | 6
COC(=O)c1c([N+](=O)[O-])c(OC)c(OC)c(OC)c1[N+](=O)[O-] | 8
COc1ccc(S(=O)(=O)N(C)CC(=O)NCc2cccnc2)cc1Cl | 7
CN(C)S(=O)(=O)c1ccc(C(=O)Nc2ccc(CCC(=O)N3CCCC3)cc2)cc1 | 449*
O=C(Nc1ccc(Br)cc1)c1ccco1 | 557*
Cc1cc(C)nc(NS(=O)(=O)c2ccc(NC(=O)c3ccc4c(c3)OCCO4)cc2)n1 | 5
SMILES | INS promoter act
Cc1ccc(C2C(C#N)=C(N)Oc3n[nH]c(-c4cccs4)c32)s1 (configuration not stated) | 9
COc1ccc(NC(=O)C2CCCN2C(=O)Nc2ccccc2)cc1OC (configuration not stated) | -7
CCc1nnc(NS(=O)(=O)c2ccc(NC(=O)c3cccc(Cl)c3)cc2)s1 | -78
COCCn1c(N)c(Sc2ccc([N+](=O)[O-])cc2)c(=O)[nH]c1=O | -6
CCCC(C)c1nnc(NC(=O)c2cc(C(=O)OC)cc([N+](=O)[O-])c2)s1 (configuration not stated) | -7
CC(c1ccccc1)N(NC(=O)C(O)(c1ccccc1)c1ccccc1)C(=O)c1ccccc1 (configuration not stated) | 162
CCC(c1nnnn1C1CCCC1)N1CCN(c2cccc(OC)c2)CC1 (configuration not stated) | 8
COC(=O)c1sc2ccccc2c1-n1cccc1C(=O)C(=O)Nc1ccc(Cl)cc1 | 8
CC(C)(C)NC(=O)CSc1nnc(-c2ccncc2)o1 | 192
CCn1ccc(C(=O)Nc2c(C)nn(Cc3c(F)c(F)c(F)c(F)c3F)c2C)n1 | 364*
CCNC(=S)NNC(=O)c1ccc(OC(F)F)cc1 | -10
Cc1cc(C)c2cc(CN(Cc3cccnc3)C(=O)c3ccc(F)cc3)c(Cl)nc2c1 | 130*
Cc1cc(NC(=O)COC(=O)c2oc3c(Cl)cccc3c2C)no1 | 0
CCc1ccc2nc3sc(C(=O)O)cc3cc2c1 | 8
CN(C)c1ccc(/C=N/NC(=O)C(=O)/C=C2\NC3(CCCC3)Cc3ccccc32)cc1 | -8
C=CCn1c(CNC(=O)c2cccs2)nnc1SCC(=O)c1ccc(Br)cc1 | 92*
CC1Cc2cc(/C(O)=C3/C(=O)C(=O)N(CCN4CCOCC4)C3c3cccc(O)c3)ccc2O1 (configuration not stated) | 467*
NC(=O)c1nn(CC(=O)Nc2ccc3c(c2)OCO3)cc1[N+](=O)[O-] | 136
COC(=O)c1cc(C(=O)Nc2cc(C)ccn2)cc([N+](=O)[O-])c1 | 118
CC1(C)Cc2ccccc2/C(=C/C(=O)N2CCCCCC2)N1 | 557*
COCC(C)NC(=O)NC(=O)c1ccc(Cl)cc1 (configuration not stated) | 77*
COCCn1c(SCC(=O)NCc2ccco2)nnc1C(C)C | 307
CCCCNC(=S)NNC(=O)C12CC3CC(CC(C3)C1)C2 | 86*
Cc1[nH]c2ccccc2c1C(=O)COC(=O)Cn1c(C(F)(F)F)nc2ccccc21 | -7
Oc1ccc(N2CCN(C(c3ccccn3)c3nnnn3C3CCCC3)CC2)cc1 (configuration not stated) | -86
SMILES | INS promoter act
CC1CC(C)CN(CC(C)(C)NS(=O)(=O)c2ccc(Cl)cc2)C1 (configuration not stated) | -3
O=C(OCc1c(Cl)cccc1Cl)c1cccnc1 | -6
COC(=O)N/N=C/c1cccc(OCCSc2ccc(Cl)cc2)c1 | -8
O=C1OCCN1C(=O)[C@H]1[C@H](c2ccc([N+](=O)[O-])cc2)C(c2cccc(Cl)c2)=NN1c1ccccc1 | 273*
COc1ccc(-c2c(=O)n(OCc3ccccn3)c3ccccc3[n+]2[O-])cc1OC | -10
Cc1ccc(S(=O)(=O)NCC(c2cccnc2)N(C)C)cc1 (configuration not stated) | 9
C/C(=N\NC(=O)CN1CCOCC1)C(C)(C)C | 8
CCOC(=O)NN1C(=O)c2ccccc2NC1c1ccc(OC)cc1OC (configuration not stated) | 0
